SENP8 block-1: blocks the human protease SENP8; AID 2540; inhibition, % at 10 µM; 330,000 tested, 1.2% active; purified SENP8, Z-RLRGG-aminoluciferin cleavage, luminescence; Q96LD8; in the data active means inhibition above about 50%
Target sequence (Q96LD8 whole entry, looked up): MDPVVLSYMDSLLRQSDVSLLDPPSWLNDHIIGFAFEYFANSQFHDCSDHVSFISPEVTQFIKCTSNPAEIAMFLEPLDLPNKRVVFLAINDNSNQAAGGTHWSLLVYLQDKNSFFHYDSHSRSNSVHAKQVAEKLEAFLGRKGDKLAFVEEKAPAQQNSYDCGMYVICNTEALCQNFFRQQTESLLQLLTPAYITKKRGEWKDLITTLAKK
SENP1 inh: inhibitors of human SENP1 SUMO protease catalytic domain; Q9P0U3; recombinant SENP1 catalytic domain, CyPet-SUMO1-YPet FRET cleavage; inhibition, % at 10 µM; 360,000 tested, 0.21% active; AID 624204;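 active means inhibition at least 30% at 10 µM, raw YFP signal under a set limit, fluorescence ratio 0.5 to 1.5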;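 further: 0% = enzyme with DMSO and 100% = no enzyme wells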
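Material – human SENP1 catalytic domain · Input – SENP1 enzyme, 20 pM final · Compound dosing – single concentration of 10 µM compound, 0.5% DMSO final · Timing – enzyme reaction for 50 min at room temperature, dark · Measured by – FRET fluorescence in CFP and YFP emission channels · Control set – no-enzyme wells low, DMSO-plus-enzyme wells high control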
SENP7 block: blocks the human protease SENP7; Q9BQF6; recombinant SENP7, Z-RLRGG-aminoluciferin luminescence, 40 min; inhibition, % at 5 µM; 330,000 tested, 1.5% active;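 active means inhibition above about 50% at the single test dose, limit read from the data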;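 further: plate controls were DMSO with enzyme for no effect and no enzyme buffer wells for full effect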
Target sequence (Q9BQF6 706-1050 limits assumed): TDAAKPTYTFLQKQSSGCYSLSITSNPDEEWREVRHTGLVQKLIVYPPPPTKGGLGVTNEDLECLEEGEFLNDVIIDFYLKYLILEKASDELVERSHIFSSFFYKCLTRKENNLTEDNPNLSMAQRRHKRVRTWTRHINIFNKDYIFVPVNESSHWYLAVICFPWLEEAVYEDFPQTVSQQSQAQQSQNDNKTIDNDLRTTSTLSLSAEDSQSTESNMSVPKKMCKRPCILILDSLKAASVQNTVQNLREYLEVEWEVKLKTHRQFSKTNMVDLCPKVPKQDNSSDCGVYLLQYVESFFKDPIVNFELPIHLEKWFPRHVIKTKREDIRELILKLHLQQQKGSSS
SENP6 block: SENP6 protease inhibition. Q9GZR1. Recombinant SENP6 catalytic domain, aminoluciferin luminescence. inhibition, % at 10 µM. 330,000 tested, 1.8% active. AID 2599;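 active means inhibition above about 50% at the single tested dose, limit read from the data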;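 further: plate controls were DMSO wells with enzyme for no effect and DMSO wells lacking enzyme for full effect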
SENP8 block-2: SENP8 (human) protease inhibition | Q96LD8 | recombinant SENP8, Nedd8 substrate fluorescence | inhibition, % at 20 µM | 360,000 tested, 0.64% active; in the data active means inhibition mostly above about 40%, no sharp cut-off; inactive means mostly below about 27%
SENP8 confirm: confirmation of human SENP8 protease inhibitors. shares compounds with SENP7 block. Recombinant SENP8, Z-RLRGG-aminoluciferin luminescence, 60 min. 6,200 tested, 40% active. AID 488912. inhibition, % at 12.5 µM;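 active means mean inhibition across replicates above about 50%, limit read from the data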
SENP6 confirm: human SENP6 inhibition, confirmed; recombinant SENP6, Z-RLRGG-aminoluciferin luminescence; shares compounds with SENP7 block; inhibition, % at 12.5 µM; 6,200 tested, 58% active
SENP7 conf: confirmation of human SENP7 protease inhibitors | AID 488917 | inhibition, % at 12.5 µM | shares compounds with SENP7 block | recombinant SENP7, Z-RLRGG-aminoluciferin luminescence, 40 min | 6,200 tested, 69% active
Casp3 select: inhibits human caspase-3 in SENP selectivity test | shares compounds with SENP7 block | purified caspase-3, Z-DEVD-aminoluciferin luminescence, 60 min | inhibition, % at 12.5 µM | 6,200 tested, 60% active | AID 488918;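 active means mean inhibition above about 50%, limit read from the data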;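 further: plate controls were enzyme with DMSO for no effect and wells without caspase-3 for full effect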
SENP luc ctr: luminescence interference (SENP counter-screen); shares compounds with SENP7 block; Pre-incubated SENP8/Z-RLRGG-aminoluciferin, luciferase luminescence interference; inhibition, % at 12.5 µM; 6,200 tested, 39% active;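 active means mean inhibition above about 50% when retested at one dose, limit read from the data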;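 further: plate controls were DMSO wells with completed reaction for no effect and substrate without enzyme for full effect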
The depositor's hits bear a star; i = inactive; . = no result given. Only some compounds are listed: those with a hit (about 2.5% of all), similar ones and a draw of the others.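 How the source made its calls, unless noted: active means mean inhibition above about 50% in the one-dose retest (limit read from the data); inactive means the rest.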

SMILES	SENP8 block-1	SENP1 inh	SENP7 block	SENP6 block	SENP8 block-2	SENP8 confirm	SENP6 confirm	SENP7 conf	Casp3 select	SENP luc ctr
O=C(c1cnn(-c2nc3ccccc3s2)c1)c1ccccc1O	38	4	82*	79*	17	16	37	24	18	9
Cc1ccc(C(=O)NC2(O)C(=O)c3ccccc3C2=O)cc1C	64*	3	60*	64*	100*	70*	85*	74*	2	5
O=C(c1cccs1)N1CCN(c2nc3c(F)cc(F)cc3s2)CC1	-7	2	-1	3	2	.	.	.	.	.
O=C(Nc1ccccc1C(=O)O)c1ccc(NC(=O)C2CC2)cc1	61*	0	50	67*	-3	76*	75*	94*	88*	83*
CC(=O)N(CN1C(=O)c2ccccc2C1=O)c1cccc(C)c1	-1	1	-6	-10	15	.	.	.	.	.
C=CCN1C(=O)c2ccc(C(=O)N3CCN(S(=O)(=O)c4cccc(Cl)c4)CC3)cc2C1=O	-3	2	5	-24	6	.	.	.	.	.
O=[N+]([O-])c1ccc(COc2cccc(CN3CCCCC3)c2)cc1	.	0	.	.	15	.	.	.	.	.
Cc1cc(C(=O)Nc2ccc3c(c2)OCCO3)c(C)o1	32	2	51*	-40	14	46	47	84*	81*	67*
NC(=O)CC1Nc2cccc3cccc(c23)NC1=O (stereo not given)	77*	-9	34	91*	-19	-2	6	6	1	-2
O=C(OCc1ccccc1)c1ccc2c(c1)-c1ccccc1C2=O	-5	0	14	21	35	.	.	.	.	.
c1ccc(-c2nnc(-c3ccccc3)o2)cc1	79*	2	92*	87*	12	72*	82*	96*	88*	66*
Cc1ccn2c(c1)nc(=S)n2C(=O)c1ccccc1	-7	-3	76*	60*	-16	41	52*	76*	39	41
O=[N+]([O-])c1cccc(C2=NC(c3ccccc3)CO2)c1 (stereo not given)	-2	0	6	-3	-4	.	.	.	.	.
O=c1[nH]c(N/N=C\c2ccc3c(c2)OCO3)nc2ccccc12	15	-105	48	56*	-387	28	44	41	60*	4
Cc1nn2cc(-c3ncc(C(F)(F)F)cc3Cl)cnc2c1Br	76*	1	90*	83*	-13	61*	60*	28	40	20
COc1ccc(C(=O)C[C@@H]2OC[C@H](Cc3ccccc3)N2S(=O)(=O)c2ccc(C)cc2)cc1OC	.	2	.	.	11	.	.	.	.	.
O=C(Nc1ccccc1)Nc1ccc2ncoc2c1	25	2	62*	0	-10	58*	53*	82*	67*	58*
Cc1ccc(C(=O)Nc2ncc(Cc3ccc(F)cc3)s2)o1	4	-2	36	42	-5	.	.	.	.	.
CCN(CC)C(=O)Oc1ccc2c(=O)c(-c3ccccc3)coc2c1	54*	1	71*	81*	0	18	25	54*	57*	21
Cc1nc(NC(=O)c2cccnc2Cl)sc1C	32	0	49	54*	-10	36	37	75*	80*	60*
CCc1ccc(-c2nc(CS(=O)CC(=O)NCCCN3CCOCC3)c(C)o2)cc1 (stereo not given)	3	-14	2	22	-20	.	.	.	.	.
N#Cc1c(NC(=O)CSc2nc3ccccc3s2)sc2c1CCCC2	-2	-5	4	-17	11	.	.	.	.	.
O=C(Nc1ccc2c(c1)OCCO2)c1cccc(Cl)c1	77*	1	85*	87*	14	7	86*	97*	85*	86*
Cc1ccc(C2=Nc3ccccc3SC(c3cccc([N+](=O)[O-])c3)C2)cc1 (stereo not given)	-7	0	-11	1	16	.	.	.	.	.
CSCc1ccc(C(=O)Nc2ccc(C(N)=O)cc2)cc1	74*	0	86*	82*	3	-11	-3	14	55*	4
SMILES	SENP8 block-1	SENP1 inh	SENP7 block	SENP6 block	SENP8 block-2	SENP8 confirm	SENP6 confirm	SENP7 conf	Casp3 select	SENP luc ctr
CCOC(=O)c1sc(NC(=O)c2sccc2C)cc1C	97*	2	100*	99*	-86	100*	101*	104*	99*	97*
Cc1cc(C)cc(Cn2cc(CN3CC(N4CCN(CCO)CC4)CS3(=O)=O)nn2)c1 (stereo not given)	.	2	.	.	19	.	.	.	.	.
Cc1nc(-c2ccccc2Cl)sc1C(=O)/C=C/N(C)C	-16	1	-8	-22	2	.	.	.	.	.
O=C(NNc1cccc(Cl)n1)Nc1ccc(Cl)cc1	-6	2	-10	11	-2	.	.	.	.	.
COc1ccc(CNC(=O)CN(C(=O)CCC(=O)Nc2ccccn2)c2cccc(C)c2C)cc1	9	1	-2	-17	8	.	.	.	.	.
COc1ccc(/C=N/N2CCN(c3ccccc3)CC2)cc1Br	15	1	58*	33	8	-15	-7	-3	6	-6
c1ccc(Nc2nnc(-c3cccnc3)s2)cc1	72*	3	87*	80*	-308	9	14	13	27	29
O=C(/C=C/c1ccccc1)c1ccc2c(c1)OCO2	76*	2	93*	82*	12	20	51*	33	28	90*
Clc1cc2nc(-c3cccnc3Cl)[nH]c2cc1Cl	38	-42	73*	77*	-207	3	8	90*	59*	1
CCOc1cc(C2NN=C(c3ccccc3)S2)ccc1OCc1ccc(F)cc1 (stereo not given)	50*	4	-12	83*	-334	6	72*	94*	75*	70*
CCCCNC(=O)C(NC(=O)c1ccc2c(c1)OCO2)C(=O)c1ccccc1 (stereo not given)	.	2	.	.	11	.	.	.	.	.
COc1ccc(Nc2cccc(Cl)c2)c(C(=O)O)c1	29	4	7	35	-20	.	.	.	.	.
COc1ccc(NC(=O)c2cc3c(=O)n(C)c4ccccc4c3s2)cc1OC	7	-18	-5	1	-151	.	.	.	.	.
Cc1cccc(NC(=O)C2CCCN(S(=O)(=O)c3cccs3)C2)c1C (stereo not given)	-4	1	-3	-23	6	.	.	.	.	.
Clc1ccccc1/C=C/c1nc(-c2cccnc2)no1	69*	2	77*	88*	6	56*	68*	89*	56*	12
CN(Cc1ccccc1)C(=O)c1cccc(NC(=O)Cc2ccc(NC(=O)C3CCCN(C(=O)C4CCC4)C3)cc2)c1 (stereo not given)	.	2	.	.	-4	.	.	.	.	.

Compound activity as filed in PubChem.
